S100A4 inh HTS = inhibitors of S100A4-myosin IIA peptide binding, primary screen, biochemical, fluorescence polarization, TAMRA-MyoIIA peptide; inhibition, % at 10.7 µM; 360,000 compounds, 0.14% hits;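 active means mean inhibition of at least 70% across replicates, with every replicate also reaching that level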
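Material: S100A4 monomer protein | Medium: HEPES pH 7.2 with CaCl2, KCl, NaCl, DTT, Triton | Reagent: Labelled myosin peptide probe, 5 nM | Doses: One dose per compound | Times: 5 min incubation before reading | Benchmarks: Neutral control DMSO, positive control TFP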
SIRT5 inh = SIRT5 desuccinylase inhibitors, primary screen, biochemical, fluorescence imaging, single point, set 5; NAD-dependent protein deacylase sirtuin-5, mitochondrial (Homo sapiens), Q9NXA8; Purified SirT5, succinyl-peptide AMC, trypsin-coupled fluorescence; inhibition, % at 15 µM; 330,000 compounds, 1.1% hits; AID 652115, 2013; in the data active means inhibition above about 15%
ERAP1 inh = human ERAP1 aminopeptidase inhibitors, primary screen, biochemical, single point, plate reader; Endoplasmic reticulum aminopeptidase 1 (Homo sapiens), Q9NZ08; recombinant ERAP1, Leu-AMC fluorescence, 60 min; inhibition, % at 10.7 µM; 340,000 compounds, 0.15% hits; AID 652197, 2013;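 active means mean replicate inhibition of at least 30%, or all replicates individually reaching that 30% level; inactive means mean below 30% and not every replicate reaching it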;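 further: 0% = neutral control wells and 100% = L-leucinethiol positive control wells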
Target sequence (Q9NZ08 whole entry, looked up): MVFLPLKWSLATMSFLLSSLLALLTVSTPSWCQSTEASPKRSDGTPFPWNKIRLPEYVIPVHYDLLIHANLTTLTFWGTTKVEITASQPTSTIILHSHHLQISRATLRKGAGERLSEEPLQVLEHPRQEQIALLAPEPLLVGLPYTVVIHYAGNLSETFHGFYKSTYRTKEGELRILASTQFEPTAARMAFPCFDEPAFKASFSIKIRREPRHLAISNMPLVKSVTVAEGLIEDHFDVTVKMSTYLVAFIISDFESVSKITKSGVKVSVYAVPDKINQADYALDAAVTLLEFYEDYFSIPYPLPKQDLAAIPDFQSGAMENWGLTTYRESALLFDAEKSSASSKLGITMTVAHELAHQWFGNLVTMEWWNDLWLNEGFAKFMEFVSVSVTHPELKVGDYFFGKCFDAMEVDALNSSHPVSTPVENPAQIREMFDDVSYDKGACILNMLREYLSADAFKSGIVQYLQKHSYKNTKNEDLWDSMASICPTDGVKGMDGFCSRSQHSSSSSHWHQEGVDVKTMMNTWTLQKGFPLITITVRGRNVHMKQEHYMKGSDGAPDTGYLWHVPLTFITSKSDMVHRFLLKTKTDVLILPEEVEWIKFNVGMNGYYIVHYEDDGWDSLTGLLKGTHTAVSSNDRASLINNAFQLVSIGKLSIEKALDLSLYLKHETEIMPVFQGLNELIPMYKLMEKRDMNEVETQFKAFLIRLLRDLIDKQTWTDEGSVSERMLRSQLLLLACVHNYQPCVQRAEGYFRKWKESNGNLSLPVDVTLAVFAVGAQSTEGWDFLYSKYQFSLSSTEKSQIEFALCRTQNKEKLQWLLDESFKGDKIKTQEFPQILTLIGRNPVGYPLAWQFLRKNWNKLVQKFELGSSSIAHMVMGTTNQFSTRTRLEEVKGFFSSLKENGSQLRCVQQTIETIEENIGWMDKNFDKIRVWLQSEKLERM
AF4-AF9 inh = inhibitors of AF4 peptide binding to AF9, primary screen, biochemical, AlphaScreen, biotin-AF4 peptide, FLAG-AF9, single point; inhibition, % at 10 µM; 350,000 compounds, 0.47% hits;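 active means every replicate reaching a set inhibition limit, whatever the replicate mean, cut at about 25% in these data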;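 further: 0% = plate neutral control median and 100% = total signal loss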
E-selectin induc = E-selectin induction in HUVECs, primary screen, imaging, HUVEC, immunofluorescence imaging, single point. normalized: neutral wells 0, TNF-alpha wells 100. activation, % at 7.58 µM. P16581. 260,000 compounds, 0.37% hits;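 active means mean E-selectin-positive cell signal at least 10% of the positive control, reached in at least 60% of replicates, without over 20% cell loss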
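Read-out basis: % PE-positive cells; Test system: HUVEC primary endothelial cells; Technique: immunofluorescence imaging; Dosing: single-point compound dose.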
Ecoli rRNA inh = reduced GFP signal of wild-type E. coli, primary screen, bacterial rRNA inhibitor project, GFP/RFP fluorescence, OD600, single point; 350,000 compounds, 1.6% hits; E. coli WT GFP vs humanized-ribosome RFP mutants, 24 h; stronger effect = lower value; DMSO median 0, no signal -100; GFP signal change (wild-type ribosome), % (test concentration not listed);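 active means significant combined selectivity score with lowered wild-type GFP, culture density cut under 30%, mutant RFP and density less affected; inactive means any of these conditions unmet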
* hit, by the source's call; . = no result given; ! = not confirmed by another sample. This is a sample that favours compounds with a hit; in the whole collection about 3.4% have one here.

SMILES	S100A4 inh HTS	SIRT5 inh	ERAP1 inh	AF4-AF9 inh	E-selectin induc	Ecoli rRNA inh
O=C(C[C@H]1CC[C@@H]2[C@H](COC[C@@H](O)CN2Cc2ccc(Cl)cc2)O1)NCCc1ccccc1	-0.5	0.7	0.4	-1.4	0.1	-21.2*!
CC(C)CC#Cc1ccc2c(c1)O[C@H](CN(C)C(=O)C1CCCCC1)[C@@H](C)CN([C@@H](C)CO)S2(=O)=O	1.6	26.9*	-1.8	3.6	0.9	-3.5
C[C@H](CO)N1C[C@H](C)[C@@H](CN(C)S(C)(=O)=O)Oc2ccc(NC(=O)Cc3ccccc3)cc2C1=O	0.9	-3.7	2.9	-0.2	0.1	1.7
CCN(CC)C(=O)Oc1nnc(SC(C)C)n1-c1ccc(Cl)cc1	-4.5	-2.6	-1.1	2.0	.	-29.0*
CCOC(=O)N1CCC2CC1c1cc(Cl)ccc12 (centres undefined)	-0.3	2.1	-11.8	-2.4	-0.1	2.2
NC(N)=N/N=C(\N=Nc1ccccc1)c1cccc2cccnc12	-1.9	0.7	-6.5	7.4	0.1	2.5
O=C(Oc1cccc(C(=S)N2CCOCC2)c1)c1ccc([N+](=O)[O-])cc1[N+](=O)[O-]	-1.9	101.4*	2.6	8.4	-0.2	-12.6
CN(C)CC(=O)N1[C@H](C#N)[C@H](c2ccccc2-c2ccc(C(=O)N(C)C)cc2)[C@@H]1CO	6.6	-0.1	0.1	3.2	0.0	9.7
CN1C(=O)c2cc(NC(=O)Nc3ccccc3F)ccc2OC[C@@H]2O[C@H](CC(=O)O)CC[C@@H]21	.	.	.	.	0.0	-0.5
COc1cc(CO)cc(Br)c1OCC(=O)Nc1cccc2ccccc12	4.8	-4.8	.	1.5	0.6	-23.9*
O=C(CN1C2CCCC1CC(NC(=O)c1ccccc1)C2)Nc1ccccc1 (centres undefined)	-4.5	-1.4	2.1	-5.2	.	0.2
CO[C@H]1CN(C)C(=O)c2ccc(NC(=O)NC(C)C)cc2OC[C@H](C)N(Cc2cncnc2)C[C@H]1C	.	.	.	.	-0.1	1.0
CO[C@@H]1CN(C)C(=O)c2ccc(NC(=O)C3CCCC3)cc2OC[C@H](C)N(C(=O)CC2CC2)C[C@H]1C	4.3	-2.5	1.9	-1.7	-0.1	-1.9
CCN(CC)CCSc1nc(O)c(-c2ccccc2)c(=O)n1-c1ccccc1	-2.3	16.3*	-0.1	1.8	-3.7	19.9
CNC[C@H]1Oc2c(NC(=O)Cc3ccccc3)cccc2C(=O)N([C@H](C)CO)C[C@@H]1C	.	.	.	.	.	3.8
CC1CN(C(=O)c2cc3c(=O)n4ccccc4nc3n2C)CC(C)O1 (centres undefined)	2.1	-63.3	37.9*	-2.6	.	2.7
COC(=O)C1Cc2c([nH]c3ccccc23)C2(CCN(Cc3ccccc3)CC2)N1 (centres undefined)	-1.6	-3.3	-7.8	29.9*	.	-4.3
CC(=O)c1cccc(NC(=O)C2=CC(c3cccs3)=NS(=O)(=O)N2C)c1	20.3	1.1	-2.8	3.4	.	-19.5*
C[C@H]1CN([C@@H](C)CO)C(=O)Cc2cc(NC(=O)CCCN(C)C)ccc2O[C@@H]1CN(C)Cc1ccc(Oc2ccccc2)cc1	-5.4	-7.8	-0.7	12.2	.	-58.2
CCC(CC)C(=O)Nc1c(C(=O)N2CCN(c3ccccc3)CC2)oc2ccccc12	13.5	12.6	-2.4	5.5	-0.2	-30.4*
Nc1ccc(N=Nc2ccccc2O)c(N)c1	1.4	5.9	7.8	49.3*	0.3	-40.3*
COc1cccc(S(=O)(=O)N[C@H]2CC[C@@H](CCn3cc(-c4ccccc4OC)nn3)O[C@@H]2CO)c1	0.9	0.4	-0.1	0.8	-0.3	-5.3
Cc1nc(C)c(CC(=O)N2CCc3c([nH]c4ccccc34)C2c2ccccn2)s1 (centres undefined)	-4.7	17.5*	-3.7	5.7	.	4.3
Cc1[nH]c(=O)[nH]c1C(=O)CCCCC(=O)O	1.8	-1.5	-1.6	73.4*	.	9.3
COc1ccc(NC(=O)Nc2ccc3c(c2)C(=O)N([C@@H](C)CO)C[C@@H](C)[C@@H](CN(C)C(=O)Nc2ccccc2)OCCCC[C@@H](C)O3)cc1	-9.0	6.6	3.7	-7.3	.	-1.6

Compound activity (PubChem)
